Active and inactive are the calls of the source. No cut-off for these calls is given here.
Legend:
IEC-18 [1] = assay: Inhibition of LPS-induced p38 MAPK phosphorylation in rat IEC-18 cells at 10 uM incubated for 1 hr prior to LPS challenge measured after 30 mins by Western blot analysis; format: cell-based
How it was run: (§1)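 IEC-18 rat intestinal epithelial cells were seeded at 2.5 × 10^5 cells/mL in DMEM (4.5 g/L glucose, 5% FBS) at 37 °C and 5% CO2. After 24 h the medium was switched to 0.5% FBS. Cells were pretreated with compound for 1 h, then stimulated with LPS 1 μg/mL: 30 min for phospho-p38 and 24 h for COX-2. Cytosolic protein (25 μg) was run on Western blots. Each result is the mean of at least three independent experiments.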

IEC-18 [2] = assay: Inhibition of p38 MAPK-induced COX-2 expression in rat IEC-18 cells at 10 uM incubated for 1 hr prior to LPS challenge measured after 24 hrs by Western blot analysis; format: cell-based; how it was run: as §1
[3] = Antiproliferative activity against rat IEC-18 cells at 10 uM after 24 hrs by MTT assay; format: cell-based; details: iec-18, 24 h
[4] = Wound healing activity in rat IEC-18 cells assessed as reduction of cell migration at 10 uM after 24 hrs relative to control; format: functional; design: scale not given: the % may be the effect or the level left
How it was run: (§2)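 Confluent IEC-18 cells (from 2.5 × 10^5 cells/mL seeding) were moved to 0.5% FBS DMEM and scraped. They were then treated with test substance at 10 and 100 μM, or dexamethasone 10 μM. Migration was counted blind as cells crossing the wound border in a defined area from 0 to 24 h, using photomicrographs at 200×. n = 10.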

[5] = Wound healing activity in rat IEC-18 cells assessed as induction of wound closure at 100 uM after 24 hrs relative to dexamethasone; format: functional; how it was run: as §2
[6] = Wound healing activity in rat IEC-18 cells assessed as induction of wound closure at 10 uM after 24 hrs relative to dexamethasone; format: functional; how it was run: as §2
[7] = Antiproliferative activity against rat IEC-18 cells at 10 to 100 uM after 24 hrs by MTT assay; format: cell-based; details: iec-18, 24 h
How it was run: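 IEC-18 rat epithelial cells (passages 18–22) were seeded at 2.5 × 10^5 cells/mL in DMEM (4.5 g/L glucose, 5% FBS). After 24 h the medium was switched to 0.5% FBS and test substance was added at 10 and 100 μM, with dexamethasone 10 μM as reference. Proliferation was read by MTT at 24 h. n = 10.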

IEC-18 [8] = assay: Inhibition of LPS-induced p38 MAPK phosphorylation in rat IEC-18 cells at 100 uM incubated for 1 hr prior to LPS challenge measured after 30 mins by Western blot analysis; format: cell-based
How it was run: (§3)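 IEC-18 cells were seeded at 2.5 × 10^5 cells/mL in DMEM with 5% FBS; after 24 h the medium was switched to 0.5% FBS. Cells were pretreated 1 h with test substance at 100 μM (SB 203580 10 μM as reference), then given LPS 1 μg/mL. Phospho-p38 was read at 30 min and COX-2 at 24 h by Western blot (25 μg protein, 1:1000 antibodies, β-actin normalized). n = 6.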

IEC-18 [9] = assay: Inhibition of p38 MAPK-induced COX-2 expression in rat IEC-18 cells at 100 uM incubated for 1 hr prior to LPS challenge measured after 24 hrs by Western blot analysis; format: cell-based; how it was run: as §3
Mus musculus [10] = assay: Antiinflammatory activity in C57BL/6 mouse DSS-induced chronic colitis model assessed as effect on NFkappaB pathway in colon at 500 mg/kg/day administered through diet for total of 4 weeks for alternative weeks with water measured after 56 days by Western blot analysis; format: functional, organism-based
Mus musculus [11] = assay: (§4) Antiinflammatory activity in C57BL/6 mouse DSS-induced chronic colitis model assessed as downregulation of p38 MAPK phosphorylation in colon at 500 mg/kg/day administered through diet for 4 weeks measured after 56 days by Western blot analysis relative to DSS-treated mouse; format: functional
Mus musculus [12] = assay: as §4, with “iNOS expression” for “p38 MAPK phosphorylation”, “for total of” for “for”, “weeks for alternative weeks with water” for “weeks”; format: functional
Mus musculus [13] = assay: as §4, with “COX-2 expression” for “p38 MAPK phosphorylation”, “for total of” for “for”, “weeks for alternative weeks with water” for “weeks”; format: functional
Mus musculus [14] = assay: (§5) Antiinflammatory activity in C57BL/6 mouse DSS-induced chronic colitis model assessed as induction of IL-10 production in colon at 500 mg/kg/day administered through diet for total of 4 weeks for alternative weeks with water measured after 56 days by ELISA relative to DSS-treated mouse; format: functional; details: C57BL/6, Colon
How it was run: (§6)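 Mice were female C57BL/6 on the chronic DSS schedule: 1% DSS in cycles 1–2, 2% in cycles 3–4, each cycle 7 days DSS then 7 days water. Diet carried 0.25% test substance for 56 days. Colon powder was suspended 20% w/v in PBS/0.1% NP-40, sonicated and spun at 20000g. IL-6, IL-1β and IL-10 were measured in supernatants by ELISA as pg/mL per mg protein. Mean ± SEM, n = 7.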

Mus musculus [15] = assay: Antiinflammatory activity in C57BL/6 mouse DSS-induced chronic colitis model assessed as inhibition of IL-1beta production in colon at 500 mg/kg/day administered through diet for total of 4 weeks for alternative weeks with water measured after 56 days by ELISA relative to DSS-treated mouse; format: functional; details: C57BL/6, Colon; how it was run: as §6
Mus musculus [16] = assay: Antiinflammatory activity in C57BL/6 mouse DSS-induced chronic colitis model assessed as inhibition of IL-6 production in colon at 500 mg/kg/day administered through diet for total of 4 weeks for alternative weeks with water measured after 56 days by ELISA relative to DSS-treated mouse; format: functional; details: C57BL/6, Colon; how it was run: as §6
Mus musculus [17] = assay: as §5, with “decrease in eosinophil peroxidase activity measured reduction” for “induction”, “eosinophil accumulation” for “IL-10 production”, “spectrophotometric analysis” for “ELISA”; format: functional; design: scale not given: the % may be the effect or the level left
How it was run: (§7)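 Female C57BL/6 mice, 6−8 weeks, 18−20 g. Four DSS cycles in drinking water (1% in cycles 1–2, 2% in cycles 3–4; each 7 days DSS, then 7 days water). Diet held 0.25% test substance (about 500 mg/kg/day). Colons taken at day 56 and homogenized in 80 mM phosphate pH 5.4 with 0.5% HTAB. MPO read with TMB/H2O2, 37 °C 3 min, 630 nm. EPO read with o-phenylenediamine/H2O2, 2 min room temperature, 490 nm. NAG read with 4-nitrophenyl N-acetyl-β-D-glucosaminide, 37 °C 5 min, 405 nm. Mean ± SEM, n = 7.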

Mus musculus [18] = assay: as §5, with “decrease in N-acetylglucosaminidase activity measured reduction” for “induction”, “macrophage accumulation” for “IL-10 production”, “spectrophotometric analysis” for “ELISA”; format: functional; design: scale not given: the % may be the effect or the level left; how it was run: as §7
Mus musculus [19] = assay: as §5, with “decrease in myeloperoxidase activity measured reduction” for “induction”, “neutrophil accumulation” for “IL-10 production”, “spectrophotometric analysis” for “ELISA”; format: functional; design: scale not given: the % may be the effect or the level left; how it was run: as §7
Mus musculus [20] = assay: Antiinflammatory activity in C57BL/6 mouse DSS-induced chronic colitis model assessed as reduction of stool consistency at 500 mg/kg/day administered through diet for total of 4 weeks for alternative weeks with water measured after 56 days; format: functional, organism-based
How it was run: (§8)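 Mice and schedule as in the chronic DSS model: four 7-day DSS cycles (1%, 1%, 2%, 2%), each followed by 7 days water, with a diet containing 0.25% test substance. At day 56, stool consistency (normal, loose, diarrhea) and gross rectal bleeding (visible fecal blood, anal examination) were scored within the DAI. n = 10.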

Mus musculus [21] = assay: Antiinflammatory activity in C57BL/6 mouse DSS-induced chronic colitis model assessed as reduction of rectal bleeding at 500 mg/kg/day administered through diet for total of 4 weeks for alternative weeks with water measured after 56 days; format: functional, organism-based; how it was run: as §8
Mus musculus [22] = assay: Antiinflammatory activity in C57BL/6 mouse DSS-induced chronic colitis model assessed as reduction of edema at 500 mg/kg/day administered through diet for total of 4 weeks for alternative weeks with water measured after 56 days by hematoxylin-eosin staining; format: functional, organism-based
Mus musculus [23] = assay: Antiinflammatory activity in C57BL/6 mouse DSS-induced chronic colitis model assessed as reduction of mucosal injury at 500 mg/kg/day administered through diet for total of 4 weeks for alternative weeks with water measured after 56 days by hematoxylin-eosin staining; format: functional, organism-based
Mus musculus [24] = assay: Antiinflammatory activity in C57BL/6 mouse DSS-induced chronic colitis model assessed as leukocyte infiltration into mucosal tissue at 500 mg/kg/day administered through diet for total of 4 weeks for alternative weeks with water measured after 56 days by hematoxylin-eosin staining; format: functional, organism-based
Mus musculus [25] = assay: Antiinflammatory activity in C57BL/6 mouse DSS-induced chronic colitis model assessed as reduction of colon weight to length ratio at 500 mg/kg/day administered through diet for total of 4 weeks for alternative weeks with water measured after 56 days; format: functional, organism-based
How it was run: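 Female C57BL/6 mice received four DSS cycles: 7 days DSS in drinking water (1%, then 2% in cycles 3–4) followed by 7 days water. Diet contained 0.25% test substance, about 500 mg/kg/day. At day 56, colons were removed, rinsed in cold PBS, blotted, weighed and measured to give weight/length (mg/cm). n = 10.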

Mus musculus [26] = assay: Antiinflammatory activity in C57BL/6 mouse DSS-induced chronic colitis model assessed as prevention of body weight loss at 500 mg/kg/day administered through diet for total of 4 weeks for alternative weeks with water measured after 56 days; format: functional, organism-based
Mus musculus [27] = assay: Antiinflammatory activity in C57BL/6 mouse DSS-induced chronic colitis model assessed as decrease in severity of progressive chronic injury at 500 mg/kg/day administered through diet for total of 4 weeks for alternative weeks with water measured after 56 days; format: functional, organism-based
Mus musculus [28] = assay: Toxicity in C57BL/6 mouse assessed as effect on viability at 500 mg/kg/day administered through diet for total of 4 weeks for alternative weeks with water measured after 56 days; format: organism-based; details: in vivo, 1344 h
Mus musculus [29] = assay: Antiinflammatory activity in C57BL/6 mouse DSS-induced chronic colitis model assessed as up regulation of annexin A1 mRNA expression in colon at 500 mg/kg/day administered through diet for total of 4 weeks for alternative weeks with water measured after 56 days by RT-PCR analysis relative to DSS-treated control; format: functional
How it was run: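 Female C57BL/6 mice (6−8 weeks, 18−20 g) got four cycles of 7 days DSS in drinking water (1% cycles 1–2, 2% cycles 3–4) then 7 days water, with diet at 0.25% test agent throughout. Colons were taken at day 56. cDNA from 500 ng RNA was amplified with annexin A1 primers (25 cycles: 94/60/72 °C, 1 min each) and run on 2% agarose gel.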

## C[S+]([O-])c1ccc(-c2nc(-c3ccc(F)cc3)c(-c3ccncc3)[nH]2)cc1 (centres undefined)
IEC-18 [1]
  inhibition: Active
IEC-18 [2]
  inhibition: 70%

## C[C@@H]1C[C@H]2[C@@H]3CCC4=CC(=O)C=C[C@]4(C)[C@@]3(F)[C@@H](O)C[C@]2(C)[C@@]1(O)C(=O)CO [DEXAMETHASONE]
[3]
  Activity: Non-toxic
[4]
  Activity: 20%

## C/C=C1/[C@H](O[C@@H]2O[C@H](CO)[C@@H](O)[C@H](O)[C@H]2O)OC=C(C(=O)OC)[C@H]1CC(=O)OCCc1ccc(O)c(O)c1 [OLEUROPEIN]
[5]
  Activity: 80%
[6]
  Activity: 57%
[7]
  Activity: Non-toxic
IEC-18 [8]
  inhibition: Active
IEC-18 [9]
  inhibition: 83%
Mus musculus [10]
  Activity: inactive
Mus musculus [11]
  Activity: <=65%
Mus musculus [12]
  Activity: 58%
Mus musculus [13]
  Activity: 68%
Mus musculus [14]
  induction in vivo at 500 mg/kg/day: 34%
Mus musculus [15]
  inhibition in vivo at 500 mg/kg/day: 25%
Mus musculus [16]
  inhibition in vivo at 500 mg/kg/day: 37%
Mus musculus [17]
  Activity: 46%
Mus musculus [18]
  Activity: 42%
Mus musculus [19]
  Activity: 36%
Mus musculus [20]
  Activity: Active
Mus musculus [21]
  Activity: Active
Mus musculus [22]
  Activity: Active
Mus musculus [23]
  Activity: Active
Mus musculus [24]
  Activity: Active
Mus musculus [25]
  Activity: Active
Mus musculus [26]
  Activity: Active
Mus musculus [27]
  Activity: Active
Mus musculus [28]
  Activity: Non-toxic
Mus musculus [29]
  fold change (FC): 46
